Screens (PubChem BioAssay)
Sampled rows, rich in hits. Any-hit rate of the full collection: about 2.7%.
SDO1 yeast rescue – sdo1-depleted yeast growth rescue; S. cerevisiae sdo1-depleted JHY4D growth rescue, OD600 30 h; active compounds read high; pdr5 snq2 efflux-pump mutant strain; z-score at 10 µM; 0.21% of 140,000 active;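 active means z-score above 3 at both the 24 hr and the 30 hr optical density reads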;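 further: z-score against mean and SD of all compound wells on the same plate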
Yeast life ext – yeast lifespan extension | 0.68% of 130,000 active | S. cerevisiae growth with nicotinamide, OD615; deaD strain in restrictive glucose medium | inhibition of the nicotinamide effect, % at 10 µM;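 active means inhibition above a set limit, placed 3 SD over the median of all compounds, cut at about 26% in these data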;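 further: 0% = nicotinamide-treated wells and 100% = cells grown without nicotinamide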
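Assay system: engineered S. cerevisiae DeaD replicative-lifespan strain, galactose-grown log-phase cells; medium: restrictive CSMM-D dextrose medium; also added: nicotinamide, 1.5 mM, co-present with compound; schedule: 48 h compound exposure at 30 °C, humidified; detection: absorbance at 615 nm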
BB579 growth dn – reduces growth of yeast BB579 in restrictive medium. S. cerevisiae BB579 growth, OD615, 48 h. inhibition, % at 10 µM. 0.51% of 140,000 active;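 active means inhibition above a set limit, 3 SD over the mean compound inhibition, cut at about 44% in these data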
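System: Saccharomyces cerevisiae DeaD strain BB579, replicative lifespan model yeast. Buffer or medium: restrictive glucose-based CSMM-D medium. Doses: one dose, 10 µM compound with 0.25% DMSO. Timing: 4 h preincubation and 48 h exposure at 30 °C. Detection: turbidity as optical density at 615 nm. Benchmarks: amphotericin B 10 µg/mL, positive.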
RAM network inh – yeast RAM network inhibition; S. cerevisiae dse1pr::URA3 reporter, 5-FOA growth OD615, 2 d; analog-sensitive cbk1-as2 kinase mutant strain; inhibition, % at 50 µM; 1.8% of 190,000 active;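 active means inhibition above a set limit, 3 SD over mean compound inhibition, cut at about 8.4% in these data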;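 further: 0% = DMSO-only wells with no growth and 100% = 10 µM 1-NA-PP1 full growth; inhibition rescues growth on 5-FOA so higher OD means more RAM inhibition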
RAM efflux-def – RAM network inhibitors in efflux-deficient yeast. 1,200 tested, under 10 active. shares compounds with RAM network inh. S. cerevisiae efflux-deficient reporter strain, 5-FOA growth OD615, 2 days. max inhibition, %. AID 1305; call rule not given here;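 further: plate controls were vehicle for no effect and reference inhibitor for full effect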
The depositor's hits bear a star; · = no result shown.

SMILES | SDO1 yeast rescue | Yeast life ext | BB579 growth dn | RAM network inh | RAM efflux-def
CCN(CC)C(=S)Nc1ccc2nc3n(c(=O)c2c1)CCCCC3 | · | · | · | 1 | ·
O=C(COc1ccc2c(c1)C(=O)CC1(CCCCC1)O2)NCc1ccccc1 | -0.25 | -1 | -10 | 12* | 2
CSc1ccc(Cl)c(C(=O)NCCOc2cc(C)ccc2C(C)C)c1 | -0.97 | -6 | -10 | 13* | 2
N#Cc1nc(COc2ccccc2)oc1N1CCN(c2cccc(Cl)c2)CC1 | -0.31 | -18 | -66 | 12* | 3
Cc1nnc(SCc2nnc(-c3cccs3)o2)s1 | · | · | · | 1 | ·
COc1cccc(-c2nnc(SCC(=O)Nc3ccc(OC)c(OC)c3)n2N)c1 | 1.4 | -7 | -22 | 12* | 3
O=C(Cc1ccccc1)N/N=C/c1ccc(-c2ccc([N+](=O)[O-])cc2)o1 | -0.22 | -2 | -6 | 3 | ·
Cc1ccc(SCc2cc(=O)n(C)[nH]2)cc1 | · | · | · | 0 | ·
CCCc1ccc(/C=C2\C(=O)c3ccccc3C(O)=C2C(=O)OCC)cc1 | -1.6 | 10 | -43 | 12* | 4
N#Cc1c(C(F)(F)F)cc(C2CC2)nc1N1CCCC1 | 0.71 | -4 | -18 | 14* | 2
CCSc1nnc(C)c(=O)n1COC(=O)c1ccc(S(=O)(=O)N2CCCC2)cc1 | 1.2 | -5 | -11 | 1 | ·
CCCSC1=N/C(=C\c2ccc([N+](=O)[O-])o2)C(=O)S1 | · | · | · | 1 | ·
COc1ccc(-n2c(O)c(/C=N/NS(=O)(=O)c3cccc([N+](=O)[O-])c3)c3ccccc3c2=O)cc1OC | · | · | · | 5 | ·
O=C(Nc1ccc2[nH]c(=O)[nH]c2c1)c1c(F)c(F)c(F)c(F)c1F | · | · | · | 3 | ·
CSc1nc(Cl)c(Cc2ccc(OC(C)C)cc2)c(N2CCOCC2)n1 | -0.39 | -8 | -46 | 12* | 2
COc1ccc(C(Cl)=C(c2ccc(OC)cc2)c2ccc(OC)cc2)cc1 | 1.1 | 10 | -38 | 13* | 6
CC(C)c1ccc(NC(=O)c2ccc(NS(C)(=O)=O)cc2)cc1 | · | · | · | 3 | ·
COC(=O)C(Sc1nc(C)cc(C)c1C#N)c1ccccc1 (stereo not given) | -1.1 | -4 | -54 | 12* | 1
COc1ccc(-c2cc(-c3ccc(C)cc3)nc(SCc3nnc(-c4ccccc4)o3)c2C#N)cc1OC | 0.81 | 3 | -28 | 6 | ·
CCS(=O)(=O)c1ccc(-c2csc(-c3ccc(Cl)cc3)n2)c(Cl)c1Cl | -0.58 | -25 | -23 | 12* | 3
COc1cccc(/C=C/C(=O)NCc2cn3cc(Cl)ccc3n2)c1OC | · | · | · | 1 | ·
Cc1ccc(S(=O)(=O)N(CCC(=O)Nc2ccc(OC(F)(F)F)cc2)c2ccccc2)cc1 | -1 | -2 | 14 | 16* | 2
O=C(NCc1ccccc1)c1cccc(COc2ccc3c(c2)CCC3)c1 | -0.56 | 2 | -31 | 12* | 7
Cc1cccc(CSCCNC(=O)c2ccc(N(C)S(=O)(=O)c3ccccc3)cc2)c1 | -0.76 | 3 | -47 | 18* | 5
COC(=O)c1c(NC(=O)COC(=O)[C@@H](NS(=O)(=O)c2ccc(C)cc2)C(C)C)sc2c1CCC2 | -0.72 | 3 | -50 | 6 | ·
SMILES | SDO1 yeast rescue | Yeast life ext | BB579 growth dn | RAM network inh | RAM efflux-def
O=C(Nc1ccccc1-c1nnc(SCc2ccccc2)o1)c1ccccc1 | -0.54 | 7 | -22 | 19* | 4
Cn1nc(C(F)(F)F)c(/C=N/OC(=O)c2ccc(Cl)cc2)c1Cl | -0.44 | -7 | -30 | 5 | ·
O=C(Nc1cc(Sc2nc3ccccc3s2)cc([N+](=O)[O-])c1)c1ccccc1 | 0.01 | -3 | -2 | 5 | ·
Cc1ccc(Oc2ccc(NC(=O)CCC(=O)OCC(=O)c3cccs3)cc2)cc1C | 0.86 | -5 | -46 | 13* | 3
NC(=O)COC(=O)c1ccc(Cl)c(S(=O)(=O)N(Cc2ccccc2)c2ccc(Cl)cc2)c1 | -1.5 | -2 | -51 | 7 | ·
Clc1ccc(CSc2nnc(/C=C/c3ccccc3)o2)cc1 | -0.31 | 0 | -30 | 13* | 2
CC(=O)N(CCC(c1ccccc1)c1ccco1)Cc1cccs1 (stereo not given) | -1.2 | -8 | -51 | 28* | 2
O=S(=O)(c1ccccc1)N1CCN=C1SCc1ccc(Cl)c(Cl)c1 | -1.1 | -1 | -58 | 12* | 2
